Test results: ChEMBL document CHEMBL1821697, “Design and synthesis of brain penetrant selective JNK inhibitors with improved pharmacokinetic properties for the prevention of neurodegeneration” (Bioorg Med Chem Lett, 2011)

What was measured:
[1] = Oxidative metabolic stability in human liver microsomes assessed as compound remaining at 1 uM after 30 mins; type: ADME, Microsome; details: read-out: Stability
In short: (§1)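 Test compound was incubated with mouse, rat or human liver microsomes for 30 min. The read-out is percent of parent compound remaining.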

[2] = target: Mitogen-activated protein kinase 8 (Homo sapiens, UniProt P45983); assay: Inhibition of recombinant JNK1 using ser73 of c-jun as substrate preincubated for 15 mins measured after 60 mins by TR-FRET assay
In short: (§2)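 Recombinant JNK enzyme assay run at 10 µM ATP. IC50 values are means of at least three experiments.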

[3] = target: Mitogen-activated protein kinase 10 (Homo sapiens, UniProt P53779); assay: Inhibition of recombinant JNK3 using ser73 of c-jun as substrate preincubated for 15 mins measured after 60 mins by TR-FRET assay; in short: as §2
[4] = target: Mitogen-activated protein kinase 9 (Homo sapiens, UniProt P45984); assay: Inhibition of recombinant JNK2 using ser73 of c-jun as substrate preincubated for 15 mins measured after 60 mins by TR-FRET assay; in short: as §2
[5] = Oxidative metabolic stability in rat liver microsomes assessed as compound remaining at 1 uM after 30 mins; type: ADME, Microsome; details: read-out: Stability; in short: as §1
[6] = Oxidative metabolic stability in mouse liver microsomes assessed as compound remaining at 1 uM after 30 mins; type: ADME, Microsome; details: read-out: Stability; in short: as §1
[7] = target: Mitogen-activated protein kinase 1 (Homo sapiens, UniProt P28482); assay: Inhibition of recombinant ERK2 using Ser383 of Elk-1 as substrate preincubated for 15 mins measured after 60 mins by TR-FRET assay
[8] = target: Mitogen-activated protein kinase 14 (Homo sapiens, UniProt Q16539); assay: Inhibition of recombinant p38alpha Thr69/71 of ATF-2 as substrate preincubated for 15 mins measured after 60 mins by TR-FRET assay
[9] = Apparent permeability from apical to basolateral side of MDCK2 cells at 5 uM after 120 mins by LC/MS/MS method; type: ADME, cell-based, Canis lupus familiaris, MDCK-II; details: dog, MDCK
MDR1 = assay: Efflux ratio of permeability across MDCK2 expressing MDR1 at 5 uM after 120 mins by LC/MS/MS method; type: ADME, Canis lupus familiaris, MDCK-II; details: dog, MDCK-MDR1
[10] = Solubility of the compound in Hank's buffered salt solution at 20 mM at pH 7.4 after 1 hr; type: physicochemical
[11] = Ratio of drug level in brain to plasma in mouse at 1 mg/kg, iv; type: ADME, organism-based; design: dose 1 mg/kg, route intravenous; details: read-out: BPR
In short: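 Single intravenous dose of 1 mg/kg in mice. Brain exposure was reported as brain AUC (ng h/mL), together with the brain-to-plasma ratio.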

[12] = AUC in mouse brain at 1 mg/kg, iv; type: ADME, organism-based; design: dose 1 mg/kg, route intravenous
In short: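 Mice were dosed intravenously at 1 mg/kg. Brain exposure was expressed as AUC (ng h/mL) alongside the brain/plasma ratio.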

Rattus norvegicus [13] = assay: AUC in rat at 2 mg/kg, po; type: ADME, organism-based, Plasma; design: dose 2 mg/kg, route oral; details: in vivo
In short: (§3)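 Rats received an oral dose of 2 mg/kg. Plasma AUC is reported in nmol h/mL. Oral bioavailability (F%) was calculated against a 1 mg/kg intravenous dose.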

[14] = Half life in rat at 1 mg/kg, iv; type: ADME, organism-based; design: dose 1 mg/kg, route intravenous; details: in vivo
In short: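 Rats were given a single intravenous dose of 1 mg/kg. Half-life is reported in min, together with clearance (mL/h/kg).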

Rattus norvegicus [15] = assay: Oral bioavailability in rat at 2 mg/kg; type: ADME, organism-based; details: in vivo; in short: as §3

Chain of Mitogen-activated protein kinase 10 (P53779 whole entry): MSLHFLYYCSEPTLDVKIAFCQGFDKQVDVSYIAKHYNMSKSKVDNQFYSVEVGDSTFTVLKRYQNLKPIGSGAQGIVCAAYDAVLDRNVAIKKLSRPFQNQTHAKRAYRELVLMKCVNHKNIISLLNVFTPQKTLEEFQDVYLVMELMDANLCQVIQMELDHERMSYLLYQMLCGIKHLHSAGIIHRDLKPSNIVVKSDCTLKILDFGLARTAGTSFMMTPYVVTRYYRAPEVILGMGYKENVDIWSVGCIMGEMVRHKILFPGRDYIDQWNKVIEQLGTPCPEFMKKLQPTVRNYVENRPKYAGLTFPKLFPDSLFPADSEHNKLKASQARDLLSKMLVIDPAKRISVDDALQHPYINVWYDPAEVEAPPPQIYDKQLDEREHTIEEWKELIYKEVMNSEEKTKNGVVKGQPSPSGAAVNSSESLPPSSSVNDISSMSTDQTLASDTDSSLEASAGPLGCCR
Chain of Mitogen-activated protein kinase 9 (P45984 whole entry): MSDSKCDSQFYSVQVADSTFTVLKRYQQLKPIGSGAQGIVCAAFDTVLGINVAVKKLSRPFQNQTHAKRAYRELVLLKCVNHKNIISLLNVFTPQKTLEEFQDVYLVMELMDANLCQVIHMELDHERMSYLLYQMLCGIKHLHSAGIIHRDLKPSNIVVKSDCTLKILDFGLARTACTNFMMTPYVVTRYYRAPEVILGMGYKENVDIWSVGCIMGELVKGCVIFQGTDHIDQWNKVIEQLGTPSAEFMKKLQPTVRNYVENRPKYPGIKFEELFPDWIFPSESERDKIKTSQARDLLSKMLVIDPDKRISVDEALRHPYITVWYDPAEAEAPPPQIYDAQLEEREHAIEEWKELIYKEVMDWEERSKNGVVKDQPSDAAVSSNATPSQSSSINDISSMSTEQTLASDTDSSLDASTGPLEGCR
Chain of Mitogen-activated protein kinase 8 (P45983 whole entry): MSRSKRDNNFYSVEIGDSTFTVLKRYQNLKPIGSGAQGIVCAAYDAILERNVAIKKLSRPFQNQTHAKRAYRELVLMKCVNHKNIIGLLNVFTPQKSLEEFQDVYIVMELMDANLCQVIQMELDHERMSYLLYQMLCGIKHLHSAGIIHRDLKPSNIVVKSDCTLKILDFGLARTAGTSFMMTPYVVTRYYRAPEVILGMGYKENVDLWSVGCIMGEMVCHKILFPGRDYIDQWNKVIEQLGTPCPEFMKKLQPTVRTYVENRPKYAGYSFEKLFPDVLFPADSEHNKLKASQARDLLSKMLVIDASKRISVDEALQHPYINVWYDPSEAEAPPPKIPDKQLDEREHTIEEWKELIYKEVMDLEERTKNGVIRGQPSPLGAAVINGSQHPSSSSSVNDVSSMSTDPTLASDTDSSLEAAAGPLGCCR
Chain of Mitogen-activated protein kinase 1 (P28482 whole entry): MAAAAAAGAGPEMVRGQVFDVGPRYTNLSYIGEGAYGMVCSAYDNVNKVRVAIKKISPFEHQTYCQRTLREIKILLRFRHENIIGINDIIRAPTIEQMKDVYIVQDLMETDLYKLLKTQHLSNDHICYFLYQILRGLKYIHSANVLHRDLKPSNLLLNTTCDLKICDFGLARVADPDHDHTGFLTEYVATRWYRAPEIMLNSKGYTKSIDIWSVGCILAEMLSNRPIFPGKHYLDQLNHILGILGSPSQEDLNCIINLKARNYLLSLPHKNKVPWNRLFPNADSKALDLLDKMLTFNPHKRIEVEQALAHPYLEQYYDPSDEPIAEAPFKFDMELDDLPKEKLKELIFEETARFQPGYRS
Chain of Mitogen-activated protein kinase 14 (Q16539 whole entry): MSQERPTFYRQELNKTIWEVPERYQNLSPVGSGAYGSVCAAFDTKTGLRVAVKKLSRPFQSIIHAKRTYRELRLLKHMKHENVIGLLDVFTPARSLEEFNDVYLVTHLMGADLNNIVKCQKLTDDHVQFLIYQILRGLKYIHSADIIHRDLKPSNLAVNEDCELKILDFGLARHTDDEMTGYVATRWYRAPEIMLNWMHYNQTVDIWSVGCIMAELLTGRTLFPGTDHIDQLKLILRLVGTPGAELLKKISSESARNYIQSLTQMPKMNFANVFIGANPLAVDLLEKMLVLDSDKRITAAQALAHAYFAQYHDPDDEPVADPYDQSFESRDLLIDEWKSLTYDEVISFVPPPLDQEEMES

SMILES | remaining at 0.5 h, 1 µM [1] | IC50 [2] | IC50 [3] | IC50 [4] | remaining at 0.5 h, 1 µM [5] | remaining at 0.5 h, 1 µM [6] | IC50 [7] | IC50 [8] | Papp A→B at 2 h, 5 µM [9] | efflux ratio at 2 h, 5 µM (MDR1) | solubility at 1 h, 20000 µM [10] | Kp [11] | AUC [12] | AUC (Rattus norvegicus [13]) | half-life [14] | F (Rattus norvegicus [15])
O=C(Cn1c(=O)ccn2nccc12)Nc1scc(Br)c1-c1ncn[nH]1 | 72% | 8 nM | 8 nM | 74 nM | 71% | 50% |  |  |  |  |  |  |  |  |  | 
N#Cc1ccc2ccc(=O)n(CC(=O)Nc3scc(Br)c3-c3ncn[nH]3)c2c1 | 59% | 1 nM | 2 nM | 10 nM | 62% | 44% |  |  |  |  |  |  |  |  |  | 
N#Cc1csc(NC(=O)Cn2c(=O)ccc3cc(C(F)(F)F)ccc32)c1-c1ncco1 | 24% | 4 nM | 8 nM | 29 nM | 2% | 4% |  |  |  |  |  |  |  |  |  | 
O=C(Cc1ccc(F)c2cnccc12)Nc1scc(Br)c1-c1ncn[nH]1 | 44% | 16 nM | 24 nM | 68 nM | 5% | 34% |  |  |  |  |  |  |  |  |  | 
O=C(Cn1c(=O)ccc2cnc(C(F)(F)F)cc21)Nc1scc(Br)c1-c1ncn[nH]1 | 77% | 4 nM | 6 nM | 21 nM | 43% | 43% |  |  |  |  |  |  |  |  |  | 
N#Cc1ccc2c(ccc(=O)n2CC(=O)Nc2scc(Br)c2-c2ncn[nH]2)c1 | 69% | 1 nM | 2 nM | 10 nM | 46% | 60% | > 50000 nM | > 50000 nM | 3.43 ×10⁻⁶ cm/s | 4.18 |  |  |  |  |  | 
O=C(CN1C(=O)CCc2ncccc21)Nc1scc(Br)c1-c1ncco1 | 11% | 7 nM | 6 nM | 66 nM | 0% | 0% |  |  |  |  |  |  |  |  |  | 
N#Cc1csc(NC(=O)CN2C(=O)CCc3ncccc32)c1-c1nccs1 | 16% | 10 nM | 11 nM | 62 nM | 1% | 7% |  |  |  |  |  |  |  |  |  | 
N#Cc1csc(NC(=O)CN2C(=O)CCc3ccccc32)c1-c1ncn[nH]1 |  |  |  |  | 0% |  |  |  |  |  | 95 µM |  |  |  |  | 
O=C(Cc1ccc(C(F)(F)F)c2ncccc12)Nc1scc(Cl)c1-c1ncn[nH]1 | 32% | 81 nM | 183 nM | 24 nM | 1% | 3% |  |  |  |  |  |  |  |  |  | 
Cn1cnc(-c2c(Br)csc2NC(=O)CN2C(=O)CCc3ncccc32)n1 | 46% | 1 nM | 3 nM | 13 nM | 37% | 33% |  |  |  |  |  |  |  |  |  | 
O=C(Cn1c(=O)ccc2cnccc21)Nc1scc(Br)c1-c1ncn[nH]1 | 85% | 4 nM | 7 nM | 8 nM | 60% | 51% |  |  |  |  |  |  |  |  |  | 
O=C(Cn1c(=O)ccc2ccc(C(F)(F)F)cc21)Nc1scc(Br)c1-c1ncn[nH]1 | 44% | 6 nM | 9 nM | 21 nM | 25% | 29% |  |  |  |  |  |  |  |  |  | 
O=C(Cn1c(=O)ccc2c(C(F)(F)F)cccc21)Nc1scc(Br)c1-c1ncn[nH]1 | 49% | 31 nM | 71 nM | 193 nM | 1% | 27% |  |  |  |  |  |  |  |  |  | 
O=C(CN1C(=O)CCc2ccccc21)Nc1scc(Br)c1-c1ncn[nH]1 | 24% |  |  |  | 0% | 0% |  |  |  |  |  |  |  |  |  | 
O=C(Cn1c(=O)ccn2nc(C(F)(F)F)cc12)Nc1scc(Br)c1-c1ncn[nH]1 | 48% | 3 nM | 14 nM | 36 nM | 42% | 3% |  |  |  |  |  |  |  |  |  | 
O=C(Cc1cccc2cnccc12)Nc1scc(Cl)c1-c1ncn[nH]1 |  |  |  |  | 9% |  |  |  |  |  | 25 µM | 0.4 | 88 ng·h/mL |  |  | 
N#Cc1csc(NC(=O)Cn2c(=O)ccc3cc(C(F)(F)F)ccc32)c1-c1cscn1 | 32% | 2 nM | 8 nM | 17 nM | 8% | 17% |  |  |  |  |  |  |  |  |  | 
O=C(Cc1cccc2ncc(F)cc12)Nc1scc(Br)c1-c1nc[nH]n1 | 39% | 17 nM | 30 nM | 92 nM | 17% | 2% |  |  |  |  |  |  |  |  |  | 
O=C(Cc1cc(C(F)(F)F)cc2ncccc12)Nc1scc(Br)c1-c1nnc[nH]1 | 31% | 178 nM | 280 nM | 337 nM | 16% | 3% |  |  |  |  |  |  |  |  |  | 
O=C(CN1C(=O)CCc2ncccc21)Nc1scc(Br)c1-c1ncn[nH]1 | 83% | 9 nM | 14 nM | 32 nM | 50% | 55% | > 500 nM | > 50000 nM | 36.8 ×10⁻⁶ cm/s | 1.8 |  | 0.24 | 35 ng·h/mL | 2720 ng·h/mL | 2.5 min | 91%
O=C(CN1C(=O)CCc2ncccc21)Nc1scc(Br)c1-c1nccs1 | 3% | 13 nM | 15 nM | 145 nM | 0% | 0% |  |  |  |  |  |  |  |  |  | 
O=C(Cc1cccc2ncc(C(F)(F)F)cc12)Nc1scc(Br)c1-c1nc[nH]n1 | 37% | 21 nM | 52 nM | 164 nM | 20% | 3% |  |  |  |  |  |  |  |  |  | 
O=C(Cn1c(=O)ccc2ccc(OC(F)(F)F)cc21)Nc1scc(Br)c1-c1ncn[nH]1 | 29% | 11 nM | 19 nM | 68 nM | 26% | 10% |  |  |  |  |  |  |  |  |  | 
N#Cc1csc(NC(=O)CN2C(=O)CCc3ncccc32)c1-c1nc[nH]n1 | 80% | 5 nM | 6 nM | 18 nM | 81% | 84% |  |  |  |  |  |  |  |  |  | 
N#Cc1csc(NC(=O)Cn2c(=O)ccc3cc(C(F)(F)F)ccc32)c1-c1nccs1 | 75% | 7 nM | 9 nM | 53 nM | 76% | 52% |  |  |  |  |  |  |  |  |  | 
O=C(Cc1cc(F)cc2ncccc12)Nc1scc(Br)c1-c1ncn[nH]1 | 42% | 14 nM | 41 nM | 140 nM | 18% | 5% |  |  |  |  |  |  |  |  |  | 
O=C(Cn1c(=O)ccc2cc(F)c(F)cc21)Nc1scc(Br)c1-c1ncn[nH]1 | 38% | 3 nM | 5 nM | 15 nM | 9% | 14% | > 50000 nM | > 50000 nM | 8.31 ×10⁻⁶ cm/s | 0.68 |  | 1.4 | 160 ng·h/mL | 571 ng·h/mL | 2.3 min | 40%
O=C(Cn1c(=O)ccc2cc(OC(F)(F)F)ccc21)Nc1scc(Br)c1-c1ncn[nH]1 | 64% | 2 nM | 6 nM | 12 nM | 39% | 16% |  |  |  |  |  |  |  |  |  | 
O=C(Cn1c(=O)ccc2nc(C(F)(F)F)ccc21)Nc1scc(Br)c1-c1ncn[nH]1 | 64% | 8 nM | 14 nM | 38 nM | 2% | 35% |  |  |  |  |  |  |  |  |  | 
